Laboratory results published in ChEMBL document CHEMBL1649235, “The proteasome inhibitor epoxomicin has potent Plasmodium falciparum gametocytocidal activity” (Antimicrob Agents Chemother, 2009).
Activity calls are given as the source filed them. The calls are words filed in the database; no cut-off is given here.

Key:
Plasmodium falciparum [1] = experiment: Antimicrobial activity against asexual stage of Plasmodium falciparum 3D7 assessed as reduction in parasite count at 100 uM after 24 hrs by Giemsa staining; type: functional, organism-based
In short: (§1)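 3D7 cultures containing asexual stages and gametocytes incubated 24 h with inhibitor at 100 µM or DMSO carrier, at 37°C in a sealed chamber (90% N2, 5% CO2, 5% O2), fed with RPMI 1640, hypoxanthine and 10% human serum. Asexual parasites and gametocytes assessed on Giemsa-stained smears.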

Plasmodium falciparum [2] = experiment: Antimicrobial activity against Plasmodium falciparum 3D7 assessed as stage 5 gametocyte per 1000 RBCs at 100 uM after 5 days by Giemsa staining relative to control; type: functional
In short: (§2)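 Gametocyte cultures of strain 3D7, 8 days after setup, exposed 24 h to inhibitor at 100 µM or an equal amount of DMSO. Kept at 37°C under 90% N2/5% CO2/5% O2 and fed daily with RPMI 1640, hypoxanthine and 10% human serum. Gametocytes per 1,000 RBCs scored by stage (II–V) on Giemsa-stained smears.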

Plasmodium falciparum [3] = experiment: Antimicrobial activity against Plasmodium falciparum 3D7 assessed as stage 4 gametocyte per 1000 RBCs at 100 uM after 5 days by Giemsa staining relative to control; type: functional; in short: as §2
Plasmodium falciparum [4] = experiment: Antimicrobial activity against Plasmodium falciparum 3D7 assessed as stage 3 gametocytes per 1000 RBCs at 100 uM after 2 days by Giemsa staining relative to control; type: functional
In short: (§3)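 3D7 cultures holding asexual parasites and gametocytes, gametocytogenesis induced per Ifediba and Vanderberg. Inhibitor at 100 µM or DMSO carrier for 24 h in a sealed chamber (90% N2, 5% CO2, 5% O2) at 37°C. Fed daily with RPMI 1640, hypoxanthine (10 mg liter−1) and 10% human serum. Gametocytes per 1,000 RBCs counted and staged on Giemsa smears 2 days after treatment.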

Plasmodium falciparum [5] = experiment: Antimicrobial activity against Plasmodium falciparum 3D7 assessed as stage 2 gametocytes per 1000 RBCs at 100 uM after 2 days by Giemsa staining relative to control; type: functional; in short: as §3
Plasmodium falciparum [6] = experiment: Antimicrobial activity against Plasmodium falciparum 3D7 assessed as stage 3 gametocyte per 1000 RBCs at 100 uM after 5 days by Giemsa staining relative to control; type: functional; in short: as §2
Plasmodium falciparum [7] = experiment: Antimicrobial activity against Plasmodium falciparum 3D7 assessed as stage 4 gametocytes per 1000 RBCs at 100 uM after 2 days by Giemsa staining relative to control; type: functional; in short: as §3
Plasmodium falciparum [8] = experiment: Antimicrobial activity against gametocyte stage of Plasmodium falciparum 3D7 assessed as reduction in parasite count at 1 uM after 24 hrs by Giemsa staining; type: functional; design: scale not given: the % may be the effect or the level left
In short: (§4)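 Mixed asexual/gametocyte 3D7 cultures (mainly stage II–III gametocytes) exposed 24 h to serial dilutions (10 nM to 1 µM) or DMSO carrier at 37°C under low-oxygen gas. Asexual parasites and gametocytes counted on Giemsa smears and expressed as percent of DMSO control. IC50 calculated from the 24-h time point.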

[9] = Cytotoxicity against mouse 3T3 cells assessed as viable cells at 1 uM by MTS assay in presence of 10% fetal calf serum; type: cell-based; settings: 3T3 cells (NIH3T3), read-out: Activity
In short: (§5)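 NIH-3T3 mouse fibroblasts or A549 human lung epithelial cells (1 × 104 to 5 × 10^4 per well) in DMEM with 10% FCS. Viability read by MTS tetrazolium reduction as absorbance.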

Plasmodium falciparum [10] = experiment: Antimicrobial activity against asexual stage of Plasmodium falciparum 3D7 assessed as reduction in parasite count at 1uM after 24 hrs by Giemsa staining; type: functional; design: scale not given: the % may be the effect or the level left; in short: as §4
Plasmodium falciparum [11] = experiment: Antimicrobial activity against gametocyte stage of Plasmodium falciparum 3D7 after 24 hrs; type: functional, organism-based; settings: 3D7, 24 h; in short: as §4
Plasmodium falciparum [12] = experiment: Antimicrobial activity against asexual stage of Plasmodium falciparum 3D7 assessed as reduction in parasite count at 100 nM after 24 hrs by Giemsa staining; type: functional; design: scale not given: the % may be the effect or the level left; in short: as §4
[13] = Cytotoxicity against human A549 cells assessed as viable cells at 1 uM by MTS assay in presence of 10% fetal calf serum; type: cell-based; settings: read-out: Activity; in short: as §5
Plasmodium falciparum [14] = experiment: Antimicrobial activity against asexual stage of Plasmodium falciparum 3D7 after 24 hrs; type: functional, organism-based; settings: 3D7, 24 h; in short: as §4
Plasmodium falciparum [15] = experiment: Antimicrobial activity against gametocyte stage of Plasmodium falciparum 3D7 assessed as reduction in parasite count at 100 nM after 24 hrs by Giemsa staining; type: functional; design: scale not given: the % may be the effect or the level left; in short: as §4
Plasmodium falciparum [16] = experiment: Antimicrobial activity against asexual stage of Plasmodium falciparum 3D7 at 100 uM after 24 hrs by Giemsa staining; type: functional, organism-based; in short: as §1
Plasmodium falciparum [17] = experiment: Antimicrobial activity against Plasmodium falciparum 3D7 assessed as gametocytes per 1000 RBCs at 100 uM after 2 days by Giemsa staining relative to control; type: functional; in short: as §3
Plasmodium falciparum [18] = experiment: Antimicrobial activity against gametocyte stage of Plasmodium falciparum 3D7 at 100 uM after 24 hrs by Giemsa staining; type: functional, organism-based; in short: as §1

In the case of `CCOC(=O)[C@H]1O[C@@H]1C(=O)N[C@@H](CC(C)C)C(=O)NCCC(C)C` [ALOXISTATIN], the Activity (Plasmodium falciparum [1]) is reported as “Active”, the Activity (Plasmodium falciparum [2]) is reported as 10% and the Activity (Plasmodium falciparum [3]) is reported as 68%. It also gave an Activity (Plasmodium falciparum [4]) of 18%, an Activity (Plasmodium falciparum [5]) of 72% and an Activity (Plasmodium falciparum [6]) of 22%. For the same compound, the Activity (Plasmodium falciparum [7]) was 10%.
Compound `CC[C@H](C)[C@H](NC(=O)[C@H]([C@@H](C)CC)N(C)C(C)=O)C(=O)N[C@H](C(=O)N[C@@H](CC(C)C)C(=O)[C@@]1(C)CO1)[C@@H](C)O` [EPOXOMYCIN] has an Activity (Plasmodium falciparum [8]) of 77%, a viability at 1 µM [9] of 80% and an Activity (Plasmodium falciparum [10]) of 86%. For the same compound, the IC50 (Plasmodium falciparum [11]) was 54 nM, the Activity (Plasmodium falciparum [12]) was 86% and the viability at 1 µM [13] was 80%. The IC50 (Plasmodium falciparum [14]) was 41 nM and the Activity (Plasmodium falciparum [15]) was 77%.
With `Cc1ccc(S(=O)(=O)N[C@@H](Cc2ccccc2)C(=O)CCl)cc1` [TPCK] the Activity (Plasmodium falciparum [16]) was “inactive”, the Activity (Plasmodium falciparum [17]) was 21% and the Activity (Plasmodium falciparum [18]) was “inactive”.
